# Bioassay records from PubChem BioAssay.
# These entries were drawn from the full list.
# PGC1a acetyl up: compounds raising PGC1a acetylation signal, primary screen, PGC1a modulator project, cell-based, U2OS, AlphaScreen, signal-increasing mode; overnight; activation, % at 15.6 µM; 350,000 compounds, 0.21% hits; AID 651723, 2012;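 active means every replicate reaching activation of at least 50%, whatever the mean replicate activation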;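 further: hits raise the AlphaScreen acetylation signal above neutral controls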
#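 System – flag-PGC1a/GCN5 U2OS cells · Quantity – 7000 U2OS cells per well · Signal – AlphaScreen proximity luminescence, anti-acetyl-lysine antibody · Schedule – overnight compound treatment, 37 °C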
# * = called active by the depositor.
SMILES,PGC1a acetyl up
C#CCN(C[C@@H]1[C@@H](OC(=O)Nc2cccs2)[C@@H](OC(=O)Nc2cccs2)Cn2c(=O)ccc(=O)n21)S(=O)(=O)c1ccc(C)cc1,-43.0
Cc1ccc(C)c(NC(=S)Nc2cccc3cnccc23)c1,-50.9
CN(C)CCCN(C(=O)c1cc2cc([N+](=O)[O-])ccc2s1)c1nc2cc3c(cc2s1)OCCO3,-53.6
CN(C)C(=O)C[C@H]1CC[C@H](NC(=O)C2CCC2)[C@@H](CO)O1,-44.4
CCOC(=O)C1=CC[C@@H](c2ccc(OC)cc2)N(S(=O)(=O)c2ccc(C)cc2)[C@H]1CC,90.3*
CN(C)CCCNC(=O)CC1C[C@H](C(=O)N2CCCCC2)[C@@]2(CCc3ccccc3)c3[nH]c4ccccc4c3CCN2C1=O (some centres not stated),99.0*
Cc1nc2ncnn2c(C)c1CCC(=O)N1CCN(c2ccccn2)CC1,-43.4
CC(C)NC(=O)Nc1ccc2c(c1)C(=O)N([C@@H](C)CO)C[C@@H](C)[C@@H](CN(C)S(=O)(=O)c1ccccc1)OCCCC[C@H](C)O2,-105.0
C[C@@H]1CCCCO[C@H](CN(C)C(=O)Cc2ccccc2)[C@H](C)CN([C@@H](C)CO)C(=O)c2cc(N(C)C)ccc2O1,-54.1
CCOC(=O)c1nc(S(C)(=O)=O)ncc1Cl,131.7*
CCSc1ccc(NC(=O)c2cccnc2)cc1,226.4*
CCn1c2ccccc2c2cc(/C=N/NC(=O)c3ccccc3)ccc21,-43.1
COc1ccc(C)cc1NC(=O)C1CCCN(S(=O)(=O)c2cccs2)C1 (configuration not stated),-43.7
Cc1cccc(N2CCN(CC3CCCCC3)CC2)c1C,-46.7
COc1ccc(CCNC(=O)c2ccc(Cl)cc2)cc1,81.1*
CN(C)C(=O)c1ccc(-c2ccc([C@H]3[C@H]4CN(C(=O)CC5CC5)CC(=O)N4[C@H]3CO)cc2)cc1,-50.8
C#CCN(C[C@@H]1[C@@H](OC(=O)NCc2ccccc2F)[C@@H](OC(=O)NCc2ccccc2F)Cn2c(=O)ccc(=O)n21)S(=O)(=O)c1ccc(C)cc1,-60.4
O=C(Oc1ccc[nH]c1=O)c1cc([N+](=O)[O-])cc([N+](=O)[O-])c1,-53.2
O=C(CS(=O)CC(=O)Nc1cccc2c1CCCC2)Nc1ccc(F)cc1 (configuration not stated),65.9*
CC1(C)CC(NC(=S)NC(=O)c2cc(Br)ccc2Cl)CC(C)(C)N1,225.6*
Nc1nc(Nc2ccccc2)nc2ccccc12,51.8*
Cn1cc([N+](=O)[O-])c(C(=O)Nc2nc(-c3ccc(Cl)cc3)cs2)n1,-62.9
COc1cccc(S(=O)(=O)N(C)C[C@@H]2Oc3cc(C4=CCCC4)ccc3S(=O)(=O)N([C@H](C)CO)C[C@@H]2C)c1,58.6*
CCn1c(CSc2nnc3ccccn23)nc2cc(C(=O)O)ccc21,-47.5
CCn1c(C(C)NC(=O)c2ccccc2C)n[nH]c1=S (configuration not stated),-49.8
SMILES,PGC1a acetyl up
COc1ccc2c3c(n(C)c2c1)[C@H](CO)NCC31CCN(Cc2cc(-c3ccccc3)on2)CC1,-68.9
Cc1cc(N2CCN(C)CC2)nc(=S)[nH]1,-53.1
CCOc1ccc(NC(=O)c2cccc3c2C(=O)N(CCOC)C3)cc1,93.9*
O=CNCCc1nc2ccccc2n1CCc1ccccc1,-52.9
O=C1C=CCCN1C(=O)/C=C/c1cccc(C(F)(F)F)c1,-78.4
CCc1ccc(S(=O)(=O)/N=C2\C=C(Nc3ccc(O)cc3)C(=O)c3ccccc32)cc1,-63.4
CCN(CC)CCOc1ccc(/C(=C(\Cl)c2ccccc2)c2ccccc2)cc1,79.9*
O=[N+]([O-])c1ccc(N2CCN(C(=S)NCc3ccc(Cl)cc3)CC2)cc1,80.8*
COc1cccc(CN2C[C@@H]3N[C@H](C2)C3c2ccc(-c3ccccc3F)cc2)c1 (some centres not stated),108.2*
COCCCNC(=O)c1ccc(Cn2c(=O)c3ccccc3n(Cc3ccccc3C)c2=O)cc1,-52.2
CC(=O)N(C)C[C@H]1Oc2ncc(C#CCc3ccccc3)cc2C(=O)N([C@@H](C)CO)C[C@H]1C,-52.0
O=[N+]([O-])c1cc(F)c2cccnc2c1O,-42.5
Cc1noc(C)c1S(=O)(=O)Nc1ccc2c(c1)C(=O)N([C@H](C)CO)C[C@@H](C)[C@@H](CN(C)S(=O)(=O)c1cccs1)OCCCC[C@H](C)O2,-51.2
O=Nc1c(-c2c(O)[nH]c3cc(Br)ccc23)[nH]c2ccccc12,258.0*
COC1(C)CN(Cc2ccccc2Br)[C@H](/C=C/c2ccccc2)[C@H](Cc2ccccc2)O1 (some centres not stated),-50.9
CC1(Cc2cc(Cl)ccc2C(F)(F)F)C(=O)Nc2ccc(S(=O)(=O)NC3CCCCC3)cc21 (configuration not stated),85.7*
CCCCN(C)C1CCN(C(=S)Nc2cccc(OC)c2)CC1,-51.6
CC(C)C#Cc1cnc2c(c1)C(=O)N([C@@H](C)CO)C[C@@H](C)[C@@H](CN(C)C(=O)c1ccccn1)O2,-43.7
Cc1cccc(Oc2nccc(C(F)(F)F)c2C(=O)Nc2ccc(F)cc2F)c1,-84.9
